The values below come from ChEMBL document CHEMBL2150854, “Macrocyclic Hedgehog Pathway Inhibitors: Optimization of Cellular Activity and Mode of Action Studies” (ACS Med Chem Lett, 2012).

SMILES strings stand for the structures. Activity calls are given as the source filed them. No cut-off for these calls is given here.

Experiment [1] has as its target Sonic hedgehog protein (Homo sapiens) (UniProt Q15465). Description: Inhibition of human Shh-induced mouse C3H10T1/2 cell differentiation after 48 hrs by alkaline phosphatase reporter assay relative to cyclopamine. Conditions: C3H 10T1/2. The procedure, abridged: (§1)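 Murine mesenchymal C3H10T1/2 cells were induced to differentiate with Shh protein. Differentiation was read as alkaline phosphatase expression, quantified with fluorescent substrates. Uninduced cells served as baseline. IC50 was taken from dose–response curves.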
(A reporter such as luciferase makes a cellular process visible.)

Experiment [2] relates to C3H 10T1/2. As to the kind of experiment: Effect on purmorphamine-induced Gli1 transcription in mouse C3H10T1/2 cells at 103 to 25000 nM by qPCR analysis. It counts as functional, cell-based. For orientation: In qPCR the cycle at which signal appears reflects the starting amount.
In experiment [3] the test system is C3H 10T1/2. Description: Effect on SAG-induced Gli1 transcription in mouse C3H10T1/2 cells at 103 to 25000 nM by qPCR analysis. It counts as functional, cell-based. The procedure, abridged: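 Double-titration (Schild-type) design in murine mesenchymal C3H10T1/2 cells. Gli1 expression is induced by a series of SAG concentrations, each combined with several inhibitor concentrations. Gli1 mRNA is quantified by real-time qPCR with Actb as internal control. SAG dose–response curves are compared across inhibitor levels for shifts and for the maximal induction.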

Experiment [4] deals with Protein smoothened (Mus musculus) (UniProt P56726). Description: Inhibition of Smo in mouse C3H10T1/2 cells assessed as inhibition of human Shh-induced cell differentiation after 48 hrs by alkaline phosphatase reporter assay relative to cyclopamine. In kind it is cell-based. Conditions: C3H 10T1/2. The procedure, abridged:
as §1

Experiment [5] has the same target. As to the kind of experiment: Inhibition of Smo in mouse Ptch-deficient MEF cells assessed as inhibition of Shh-induced Gli1 transcriptional activity in presence of SAG. In kind it is cell-based.
Experiment [6] has the same target. Description: Inhibition of Smo in mouse C3H10T1/2 cells assessed as inhibition of human Shh-induced Gli1 transcriptional activity after 48 hrs by RT-PCR analysis in presence of SAG. It counts as cell-based. The following applies: C3H 10T1/2.
Experiment [7] shares this target. Description: Inhibition of Smo in mouse Ptch-deficient MEF cells assessed as inhibition of Shh-induced Gli-responsive betagalactosidase activity after 30 hrs by BetaGLo assay in presence of SAG. In kind it is cell-based. The procedure, abridged:
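Ptch-/- MEF β-gal reporter cells were given an inhibitor dose range together with 20 nM SAG. β-Gal activity was read, with untreated cells and 100 nM KAAD-cyclopamine-treated cells as reference levels.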

In experiment [8] the test system is C3H 10T1/2. Description: Effect on purmorphamine-induced Gli1 transcription in mouse C3H10T1/2 cells at 55.5 to 4500 nM by qPCR analysis. It counts as functional, cell-based.
In experiment [9] the target is Protein smoothened (Mus musculus) (UniProt P56726). The following applies: C3H 10T1/2, 55.5 to 4500 nM.
Experiment [10] deals with T1, Protein smoothened (Mus musculus, UniProt P56726). Description: Inhibition of Smo in mouse Ptch-deficient MEF cells assessed as inhibition of Shh-induced Gli-responsive betagalactosidase activity after 30 hrs by BetaGLo assay. It counts as cell-based.
The target in experiment [11] is T1, Protein smoothened. Description: Inhibition of Smo in mouse Ptch-deficient MEF cells assessed as inhibition of Shh-induced Gli1 transcriptional activity. In kind it is cell-based.
The target of experiment [12] is Protein smoothened (Mus musculus) (UniProt P56726). The following applies: C3H 10T1/2, at 103 to 25000 nM.
Experiment [13] shares this target. Description: Ratio of IC50 for Smo in mouse C3H10T1/2 cells assessed as inhibition of human Shh-induced Gli1 transcriptional activity in presence of SAG to IC50 for Smo in mouse C3H10T1/2 cells assessed as inhibition of human Shh-induced Gli1 transcriptional activity. In kind it is cell-based. The following applies: C3H 10T1/2.
Experiment [14] addresses T1, Protein smoothened. As to the kind of experiment: Inhibition of Smo in mouse C3H10T1/2 cells assessed as inhibition of human Shh-induced Gli1 transcriptional activity after 48 hrs by RT-PCR analysis. In kind it is cell-based, C3H 10T1/2. The procedure, abridged: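 Murine mesenchymal C3H10T1/2 cells were activated with Shh protein and exposed to inhibitor. Gli1 mRNA was quantified by real-time qPCR, normalised to Actb as internal control, and IC50 was taken from dose–response curves.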

For experiment [15], the target named is Protein smoothened (Mus musculus) (UniProt P56726). As to the kind of experiment: Inhibition of Smo in mouse C3H10T1/2 cells assessed as inhibition of human Shh-induced Gli1 transcriptional activity after 48 hrs by RT-PCR analysis relative to cyclopamine. It counts as cell-based. The following applies: C3H 10T1/2.
Experiment [16] shares this target. As to the kind of experiment: Competitive inhibition of Smo in mouse C3H10T1/2 cells assessed as inhibition of purmorphamine-induced Gli1 transcriptional activity at 103 to 25000 nM by qPCR analysis. It counts as cell-based. The following applies: C3H 10T1/2.
The target is the same in experiment [17]. As to the kind of experiment: Competitive inhibition of Smo in mouse C3H10T1/2 cells assessed as inhibition of purmorphamine-induced Gli1 transcriptional activity at 309 to 25000 nM by qPCR analysis. It counts as cell-based. The following applies: C3H 10T1/2.

T1 sequence (P56726 whole entry): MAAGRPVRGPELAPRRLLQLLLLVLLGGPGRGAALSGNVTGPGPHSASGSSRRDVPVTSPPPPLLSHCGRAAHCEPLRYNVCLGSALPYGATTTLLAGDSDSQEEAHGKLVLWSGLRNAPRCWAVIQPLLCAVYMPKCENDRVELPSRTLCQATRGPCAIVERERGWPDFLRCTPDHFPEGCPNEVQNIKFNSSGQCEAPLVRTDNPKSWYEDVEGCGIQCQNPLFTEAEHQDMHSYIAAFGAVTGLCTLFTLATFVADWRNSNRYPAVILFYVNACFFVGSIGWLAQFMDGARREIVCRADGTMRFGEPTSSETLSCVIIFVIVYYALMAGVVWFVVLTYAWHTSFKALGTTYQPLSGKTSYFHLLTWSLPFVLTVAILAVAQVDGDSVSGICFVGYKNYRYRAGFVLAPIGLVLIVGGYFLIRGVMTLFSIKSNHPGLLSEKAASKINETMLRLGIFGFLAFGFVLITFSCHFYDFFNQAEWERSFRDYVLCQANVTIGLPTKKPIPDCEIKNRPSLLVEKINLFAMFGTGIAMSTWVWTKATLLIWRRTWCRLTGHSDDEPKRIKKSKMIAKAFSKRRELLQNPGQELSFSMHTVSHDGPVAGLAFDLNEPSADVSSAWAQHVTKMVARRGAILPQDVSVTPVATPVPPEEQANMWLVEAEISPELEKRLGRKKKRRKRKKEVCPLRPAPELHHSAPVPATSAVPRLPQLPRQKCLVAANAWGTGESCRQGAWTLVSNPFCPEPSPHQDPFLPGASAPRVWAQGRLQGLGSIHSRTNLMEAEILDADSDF
Protein smoothened (Mus musculus), sequence (P56726 whole entry): as above
Sonic hedgehog protein (Homo sapiens), sequence (Q15465 24-197 limits assumed): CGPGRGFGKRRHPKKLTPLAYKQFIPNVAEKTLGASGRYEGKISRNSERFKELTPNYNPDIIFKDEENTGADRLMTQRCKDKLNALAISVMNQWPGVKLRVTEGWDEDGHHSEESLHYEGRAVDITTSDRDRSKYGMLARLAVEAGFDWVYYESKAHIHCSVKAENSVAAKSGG

In the case of `O=C(C[C@@H]1C/C=C/CCC(=O)O[C@H](c2ccccc2)CNC1=O)NCc1ccc(Cl)cc1`, the Imax in experiment [1] was found to be 47%. Further, the outcome in the experiment with C3H 10T1/2 [2] and with C3H 10T1/2 [3] was inactive.

As to `CC(C)N[C@H]1C/C=C/C[C@@H](CC(=O)NCc2ccc(Cl)cc2)C(=O)NC[C@@H](c2ccccc2)OC1=O`, the Imax in experiment [4] is 41%.

Turning to `O=C(C[C@@H]1C/C=C/CCC(=O)N[C@H](C2CCCCC2)COC1=O)NCc1ccc(Cl)cc1`, the Imax in [4] turned out to be 75%.

As for `C[C@H]1[C@@H](c2ccccc2)OC(=O)CCCCC[C@@H](CC(=O)NCc2ccc(Cl)cc2)C(=O)N1C`, the Imax in experiment [4] worked out at 59%.

For `CC(C)[C@@H]1COC(=O)[C@H](CC(=O)NCc2ccc(Cl)cc2)C/C=C/CCC(=O)N1`, the Imax in experiment [4] stood at 54%.

For the molecule `CN1C[C@@H](c2ccccc2)OC(=O)CC/C=C/C[C@@H](Cc2ccc(Cl)cc2)C1=O`, the Imax in experiment [4] is 104%.

As to `O=C(C[C@@H]1C/C=C/CCC(=O)N[C@H](c2ccc(F)cc2)COC1=O)NCc1ccc(Cl)cc1`, in experiment [4], the Imax turned out to be 90%.

`CC1=C2C[C@H]3[C@@H](CC=C4C[C@@H](O)CC[C@@]43C)[C@@H]2CC[C@]12O[C@@H]1C[C@H](C)CN[C@H]1[C@H]2C`: the inhibition entry in [5], in experiment [6] and in experiment [7] was “inactive” in each case. Further, in the experiment with C3H 10T1/2 [8], the outcome was inactive. In addition, the inhibition result in experiment [9] was “Active”.

For `C[C@H]1NC(=O)[C@H](CC(=O)NCc2ccc(Cl)cc2)C/C=C/CCC(=O)O[C@@H]1c1ccccc1`, in [4], the Imax amounted to 69%.

Usually IC50 stands for the concentration that gives 50% inhibition. On to `O=C(C[C@@H]1C/C=C/CCC(=O)N[C@H](c2ccc(Cl)cc2)COC1=O)NCc1ccc(Cl)cc1`, for which the values for the Imax in experiment [4] and in [15] were 105% and 100%, respectively. In addition, the IC50 is 2 µM on Protein smoothened [10], 3.5 µM on Protein smoothened [11] and 0.4 µM on Protein smoothened [14]. Moreover, the inhibition entry in [5], in experiment [6] and in experiment [7] was “inactive” in each case. For the same molecule, the inhibition result in experiment [12] and in experiment [16] was “Active” each time. Besides, the Ratio IC50 in [13] was found to be 32.

On to `O=C(C[C@@H]1C/C=C/CCC(=O)O[C@H](c2ccccc2)CNC1=O)NCc1cccc(Cl)c1`, for which, in [4], the Imax stood at 50%.

For `C[C@H]1C/C=C\C[C@@H](CC(=O)NCc2ccc(Cl)cc2)C(=O)OC[C@@H](c2ccccc2)NC1=O`, in experiment [4], the Imax is 97%.

On to `O=C(C[C@@H]1C/C=C/CCC(=O)N[C@H](c2ccc(Cl)cn2)COC1=O)NCc1ccc(Cl)cc1`, for which, at Protein smoothened [14], the IC50 was determined as 4.3 µM. Moreover, the Imax in experiment [15] was 85%.

Regarding `CCCC[C@@H]1COC(=O)[C@H](CC(=O)NCc2ccc(Cl)cc2)C/C=C/CCC(=O)N1`, the Imax in [4] turned out to be 53%.

On to `CC(C)(C)OC(=O)C[C@@H]1C/C=C/CCC(=O)N[C@H](c2ccccc2)COC1=O`, for which the Imax in [4] was 60%.

On to `O=C(C[C@@H]1C/C=C/CCC(=O)N[C@H](Cc2ccccc2)COC1=O)NCc1ccc(Cl)cc1`, for which the inhibition result in [17] and in [12] was “Active” in each case. The Imax in [4] is 90%. Also, the 50% inhibitory concentration (IC50) came to 8.1 µM on Protein smoothened [10] and 8.8 µM at Protein smoothened [11]. For the same molecule, the inhibition result in experiment [5], in experiment [6] and in experiment [7] was “inactive” in each case. The Ratio IC50 in experiment [13] came out at 18.

For `O=C(C[C@@H]1C/C=C/CCC(=O)OC[C@@H]2CCCN2C1=O)NCc1ccc(Cl)cc1`, in experiment [4], the Imax was 77%.

As to `O=C(C[C@@H]1C/C=C/CCC(=O)N[C@@H](c2ccccc2)COC1=O)NCc1ccc(Cl)cc1`, the Imax in [4] was 95%.

In the case of `O=C(C[C@@H]1C/C=C/CCC(=O)N[C@H](c2ccccc2)COC1=O)NCc1ccc(Cl)cc1`, the Imax in experiment [4] worked out at 86%.

Turning to `C[C@H]1C/C=C/C[C@@H](CC(=O)NCc2ccc(Cl)cc2)C(=O)OC[C@@H](c2ccccc2)NC1=O`, the Imax in experiment [4] came out at 78%.

Regarding `C[C@@H]1NC(=O)[C@H](CC(=O)NCc2ccc(Cl)cc2)C/C=C/CCC(=O)O[C@@H]1c1ccccc1`, the Imax in experiment [4] amounted to 77%.

On to `O=C(C[C@@H]1C/C=C/C[C@H](Cc2ccccc2)C(=O)N[C@H](c2ccccc2)COC1=O)NCc1ccc(Cl)cc1`, for which the Imax in experiment [4] stood at 106%.

`O=C(C[C@@H]1C/C=C/CCC(=O)N[C@@H]2c3ccccc3C[C@@H]2OC1=O)NCc1ccc(Cl)cc1`: the Imax in experiment [4] amounted to 40%.

As to `C[C@H]1[C@@H](c2ccccc2)OC(=O)CC/C=C/C[C@@H](CC(=O)NCc2ccc(Cl)cc2)C(=O)N1C`, the Imax in experiment [4] is 78%.

For `O=C(C[C@@H]1C/C=C/CCC(=O)O[C@H](c2ccccc2)CNC1=O)NCCCC(F)(F)F`, in experiment [4], the Imax was 28%.

For `O=C(CN1C/C=C/CCC(=O)N[C@H](c2ccccc2)COC1=O)NCc1ccc(Cl)cc1`, the Imax in experiment [4] was 47%.
